Assay outcomes deposited in PubChem BioAssay by Johns Hopkins Ion Channel Center.
KCNK9 inh: inhibitors of human KCNK9 two-pore domain potassium channel; Q9NPC2; HEK293 KCNK9, FluxOR thallium flux fluorescence; hits give low values; B-score at 10 µM; hit rate 1.2% among 310,000; AID 488922;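 active = ratio B-score over 3 SD below the library mean, with starting fluorescence within 5 SD of its mean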;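 also: negative B-score means less thallium flux so channel inhibition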
KCNQ1 act: potentiators or activators of human KCNQ1 potassium channel | CHO-K1 KCNQ1, thallium flux FluxOR fluorescence; hits give high values | hit rate 0.35% among 310,000 | AID 2648 | B-score at 10 µM | P51787;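 active = fluorescence ratio B-score, a plate-corrected score, at least three library SD, with initial intensity B-score within 5 SD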
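Schedule – 37 °C overnight plating, 90-min dark dye load, 20-min compound pretreatment · System – stable KCNQ1 CHO-K1 line · Probe or stimulus – thallium- and potassium-containing depolarizing buffer · Measured by – kinetic FluxOR fluorescence, 10 s baseline plus 110 s post-stimulus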
KCNQ1 block: blocks the human KCNQ1 potassium channel; B-score at 10 µM; AID 2642; P51787; CHO-K1 KCNQ1, FluxOR thallium flux fluorescence; hits give high values; hit rate 1.3% among 310,000;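 active = compounds whose thallium flux B-score, printed positive for inhibition, exceeds three library SD while starting fluorescence stays within three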;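 also: channel opened by potassium depolarization with thallium stimulus after 20 min compound exposure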
KCNK3 block: human KCNK3 channel inhibition, primary screen | O14649 | CHO-KCNK3 thallium flux, FluxOR fluorescence; hits give low values | B-score at 10 µM | hit rate 0.84% among 340,000 | AID 602410;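 active = B-score under library mean minus 4 SD, starting fluorescence ratio at most library mean plus 5 SD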;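 also: more negative B-score means stronger inhibition of thallium flux through KCNK3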
hERG protect: shields human hERG channel from block by proarrhythmic agents; hit rate 0.51% among 310,000; Q12809; activation (rescue from dofetilide block), less the hit threshold, % at 10 µM; CHO-hERG, FluxOR thallium flux, dofetilide IC70 present;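 active = activation above the mean of controls blocked by dofetilide plus 5 SD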;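 also: thallium influx through hERG after potassium depolarization seen as dye fluorescence rise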
KCNK9 block conf: confirmation of human KCNK9 potassium channel inhibitors | hit rate 43% among 4,900 | AID 492992 | shares compounds with KCNK9 inh | HEK293 KCNK9 cells, FluxOR thallium flux fluorescence | inhibition, % at 10 µM;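 active = thallium signal inhibited by more than 5 SD of the compound-free buffer control wells, on both duplicate plates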
Kir2-1 spec: tests whether KCNK9 modulators also affect mouse Kir2.1; shares compounds with KCNK9 inh; Kir2.1 cells, FluxOR thallium flux fluorescence; inhibition, % at 10 µM; hit rate 4% among 4,900; AID 492993;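 active = thallium signal drop more than 5 SD beyond the mean of the no-compound control wells, seen in both duplicate plates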;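 also: signal is fluorescence rise after thallium addition divided by baseline fluorescence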
Target sequence (P35561 whole entry, looked up): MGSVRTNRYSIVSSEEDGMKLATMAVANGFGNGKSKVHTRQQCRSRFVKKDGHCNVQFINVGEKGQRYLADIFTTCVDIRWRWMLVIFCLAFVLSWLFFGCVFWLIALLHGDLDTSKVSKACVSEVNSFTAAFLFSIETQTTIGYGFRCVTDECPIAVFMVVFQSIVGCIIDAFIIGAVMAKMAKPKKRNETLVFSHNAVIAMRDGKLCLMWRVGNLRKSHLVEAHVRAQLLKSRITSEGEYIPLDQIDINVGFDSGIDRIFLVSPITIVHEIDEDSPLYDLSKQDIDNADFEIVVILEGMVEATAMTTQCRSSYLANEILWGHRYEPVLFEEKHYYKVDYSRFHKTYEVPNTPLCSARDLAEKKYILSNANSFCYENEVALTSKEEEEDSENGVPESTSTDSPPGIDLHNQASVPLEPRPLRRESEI
HEK293 Tl ctr: non-induced cell nonspecific activity of KCNK9 modulators; shares compounds with KCNK9 inh; non-induced KCNK9-HEK293, FluxOR thallium flux; inhibition, % at 10 µM; hit rate 40% among 4,900; AID 492997;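 active = thallium signal drop beyond 5 SD of the untreated control mean, on both duplicate plates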
Hits are given with their value. In the library only some 3.1% were active in any assay of this set; here they are far more common.

Cc1ccc(N/C(N)=N/c2nc(C)cc(C)n2)cc1 was read as KCNK9 inh inactive, KCNQ1 act inactive, KCNQ1 block inactive, KCNK3 block inactive and hERG protect inactive.
For Cc1cc(C)cc(NC(=S)NCc2ccc3[nH]c4c(c3c2)CCCC4)c1 the results were KCNK9 inh inactive, KCNQ1 act inactive, KCNQ1 block inactive, KCNK3 block inactive, hERG protect inactive, KCNK9 block conf inactive, Kir2-1 spec inactive and HEK293 Tl ctr inactive.
COc1ccc(S(=O)(=O)/N=C2\C=C(Nc3ccc(O)cc3)C(=O)c3ccccc32)cc1 was read as KCNK9 inh inactive, KCNQ1 act inactive, KCNQ1 block inactive, KCNK3 block inactive and hERG protect inactive.
For O=[N+]([O-])c1ccc(N/N=C/c2ccc(OCc3cccc4ccccc34)cc2)nc1 the results were KCNK9 inh -9.3, KCNQ1 act inactive, KCNQ1 block inactive, KCNK3 block inactive, hERG protect inactive, KCNK9 block conf 41.5%, Kir2-1 spec inactive and HEK293 Tl ctr inactive.
For Cc1ccc(S(=O)(=O)N2CCCCC2)cc1NC(=O)COC(=O)Cc1ccc(Cl)cc1 the results were KCNK9 inh inactive, KCNQ1 act inactive, KCNQ1 block inactive, KCNK3 block inactive, hERG protect inactive, KCNK9 block conf inactive, Kir2-1 spec inactive and HEK293 Tl ctr inactive.
For COc1cc(CNCCCN2CCOCC2)cc(Cl)c1OCC(=O)NC(C)(C)C the results were KCNK9 inh inactive, KCNQ1 act inactive, KCNQ1 block inactive, KCNK3 block inactive and hERG protect inactive.
`CC(c1ccccc1F)n1cc(C(=O)NCCCc2nc3ccccc3[nH]2)nn1` (configuration not stated) gave KCNK9 inh inactive, KCNQ1 act inactive, KCNQ1 block inactive, KCNK3 block inactive and hERG protect inactive.
COc1ccc(N2CCN(C(=O)CSc3nc(C)cs3)CC2)cc1 was read as KCNK9 inh inactive, KCNQ1 act inactive, KCNQ1 block inactive, KCNK3 block inactive and hERG protect inactive.
Screening O=C(NCC(NS(=O)(=O)OCC(Cl)(Cl)Cl)c1ccccc1)C(F)(F)F (configuration not stated) returned KCNK9 inh inactive, KCNQ1 act inactive, KCNQ1 block inactive, KCNK3 block inactive and hERG protect inactive.
Screening COc1ccc(-c2noc3c2-c2nc(C4CCCCC4)sc2CC3)cc1 returned KCNK9 inh inactive, KCNQ1 act inactive, KCNQ1 block inactive, KCNK3 block inactive, hERG protect inactive, KCNK9 block conf inactive, Kir2-1 spec inactive and HEK293 Tl ctr 24.0%.
COc1ccc(C2N(Cc3ccccc3)CC(=O)N2/N=C(\C)c2ccccc2)cc1 (configuration not stated) was read as KCNK9 inh inactive, KCNQ1 act inactive, KCNQ1 block inactive, KCNK3 block inactive and hERG protect inactive.
For Cc1ccc2oc(C(=O)N(Cc3ccc(N(C)C)cc3)CC3CCCO3)c(C)c2c1 (configuration not stated) the results were KCNK9 inh inactive, KCNQ1 act inactive, KCNQ1 block inactive, KCNK3 block inactive, hERG protect inactive, KCNK9 block conf inactive, Kir2-1 spec inactive and HEK293 Tl ctr inactive.
For CC(C)C[C@H](NC(=O)OC(C)(C)C)C(=O)N/N=C/c1ccc2nccnc2c1 the results were KCNK9 inh inactive, KCNQ1 act inactive, KCNQ1 block inactive, KCNK3 block inactive and hERG protect inactive.
Screening COc1ccc(CN2CCCC(C(=O)c3cccc(OC(C)C)c3)C2)cc1Cn1cccn1 (configuration not stated) returned KCNK9 inh inactive, KCNQ1 act inactive, KCNQ1 block inactive, KCNK3 block inactive, hERG protect inactive, KCNK9 block conf inactive, Kir2-1 spec inactive and HEK293 Tl ctr inactive.
Screening COc1ccc(C(=O)COC(=O)C(CCSC)NC(=O)COc2ccccc2)cc1 (configuration not stated) returned KCNK9 inh inactive, KCNQ1 act inactive, KCNQ1 block inactive, KCNK3 block inactive and hERG protect inactive.
`O=[N+]([O-])c1cccc(-c2ccc(C(=S)N3CCN(c4ccccc4)CC3)o2)c1` gave KCNK9 inh -8.3, KCNQ1 act inactive, KCNQ1 block inactive, KCNK3 block inactive, hERG protect inactive, KCNK9 block conf 33%, Kir2-1 spec inactive and HEK293 Tl ctr 42%.
